Only a selection was taken, and hits are over-represented in it overall.
Hsp70 act = Hsp70 transcriptional activators, primary screen, cell-based, HeLa, Hsp70 promoter luciferase, luminescence, 10 µM; activation, % at 10 µM; 0.04% of 200,000 active; HeLa Hsp70 promoter luciferase reporter; scaled: vehicle 0, proteasome-inhibitor control 100%; AID 1203, 2008;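 active = activation above the mean across all tested compounds plus 3 SD, cutoff set per campaign, cut at about 5.5% in these data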;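 note: 100% = MG132 at 30 µM as the positive control and 0% = DMSO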
HSF1 activator = HSF-1 activators, primary screen, NIH3T3-HGL cells, MG132 stress, luminescence, single point | activation, % at 9 µM | NIH3T3-HGL HSF-1 luciferase reporter, 8 h; 100% = twice DMSO control signal | 1.7% of 300,000 active;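 active = mean replicate activation of at least 50% with a set share of replicates each reaching 50%; inconclusive = only one of those two conditions met; inactive = mean below 50% and too few replicates reaching it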;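 note: 0% = median of the neutral control wells and 100% = twice that signal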
T cruzi repl = inhibitors of intracellular T. cruzi growth, primary screen, luminescence, NIH3T3 host cells; T. cruzi beta-gal in NIH3T3, 90 h; inhibition, % (test concentration not listed); 1.4% of 300,000 active; AID 1885, 2009;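 active = mean inhibition across valid replicates above about 55%, limit read from the data; inconclusive = mean below that limit but half or more replicates reach it; inactive = mean below it, under half of replicates reach it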;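 note: signal also drops with host cell toxicity which is not excluded here; 0% = plate median of DMSO wells and 100% = zero luminescence signal; higher percent means less beta-gal luminescence so fewer parasites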
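Material: NIH/3T3 host cells with β-galactosidase reporter T. cruzi; Input: 5,000 host fibroblasts per well; Medium: DMEM, 2% fetal bovine serum; Compound: 50 nL DMSO compound solution per well; Schedule: 3 h host attachment, then at least 90 h co-culture; Detection: luminescent β-galactosidase signal after 60 min lysis.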
HSF1 inhib = HSF1 inhibitors in luciferase reporter cells, primary screen, cell-based, NIH3T3, luminescence; NIH3T3-HGL HSE-luciferase, MG132-induced, luminescence 8 h; hits give low values; activity change, negative = inhibition, % at 7.5 µM (by protocol); 0.77% of 300,000 active;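 active = more than half of replicate wells show activity change below -50%, luminescence cut by over half; inconclusive = some wells, but at most half, below -50%; inactive = no replicate well below -50%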;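 note: luciferase reports HSF-1 transcriptional activity via heat shock element; 0% = median of DMSO wells and -100% = zero luminescence signal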
Lmaj promast = Leishmania major promastigote growth inhibition, primary screen | Leishmania major promastigotes, resazurin fluorescence viability | inhibition, % at 10 µM | 9% of 200,000 active | AID 1063, 2008; in the data active = inhibition above about 50%;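 note: promastigotes grown with compound for 44 hours at 28 °C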
An asterisk follows results filed as active; ? = inconclusive; / = no result given.

SMILES | Hsp70 act | HSF1 activator | T cruzi repl | HSF1 inhib | Lmaj promast
O=C(Nc1ccc(Cl)c(S(=O)(=O)N2CCOCC2)c1)c1ccccc1-c1ccc(C(F)(F)F)cc1 | -0.5 | 7.1 | 47.6 | 9.0 | 99.2*
c1ccc(OCc2nc(-c3cccs3)no2)cc1 | 0.3 | 58.8* | 4.5 | 29.3 | 0.8
Cc1cc(C)cc(OC(C)C(=O)Nc2ccc(S(=O)(=O)Nc3cc(C)nc(C)n3)cc2)c1 (configuration not stated) | / | -3.8 | 16.1 | -4.7 | /
CCOc1ccc(C(=O)N2CCN(c3cnn(-c4ccccc4)c(=O)c3Cl)CC2)cc1 | 0.1 | 1.0 | 4.4 | 0.9 | 4.4
CC(=O)N/N=C(/c1ccccc1)C(O)c1ccccc1 (configuration not stated) | / | 6.1 | -6.9 | -5.6 | /
Clc1ccc(-c2cnc3n2CCC3)cc1 | 0.1 | 15.2 | -9.6 | 14.6 | -5.0
COc1ccccc1N1CCN(C2CCN(C(=O)COc3cccc(C)c3)CC2)CC1 | -0.1 | -1.4 | 0.2 | -2.9 | 55.9*
CCCCOC(=O)CCc1c(C)[nH]c(=O)c(C#N)c1C | -0.2 | -20.6 | -4.5 | 1.9 | -3.7
CCC12CN3CC(CC)(CN(C1)C3c1ccc([N+](=O)[O-])o1)C2=O (configuration not stated) | -0.1 | 11.9 | 60.0* | -0.8 | -5.6
CCOC(=O)/C(=C/c1ccc(OC(=O)c2ccccc2)cc1)C(C)=O | -0.3 | 76.7* | -23.9 | 73.4 | -0.7
Nc1cccn2c(-c3ccc(Cl)cc3)cnc12 | 0.2 | 22.2 | 7.1 | 5.2 | 72.8*
CCOc1ccc(CNS(=O)(=O)c2c(C)nc3sccn3c2=O)cc1OC | / | -4.5 | -4.1 | -6.0 | /
COc1ccc(OC)c(NC(=O)C2CC(/C=C/c3ccccc3)=NO2)c1 (configuration not stated) | / | 22.8 | -9.8 | -2.5 | /
CC(C)(C)c1ccc(OCCCNCc2ccccc2)cc1 | -0.1 | -14.1 | 19.5 | -9.6 | 99.5*
CC(C)(CO)NCC(O)Cn1cc(C=O)c2ccccc21 (configuration not stated) | -0.2 | -4.4 | -3.3 | -9.2 | 23.1
OC(CNC1CCCC1)COc1c(F)cc(Br)cc1F (configuration not stated) | -0.2 | 13.4 | 35.1 | 11.1 | 93.2*
CC(=O)CSc1nc2ccccc2o1 | 0.1 | -26.2 | -4.1 | -1.2 | -3.8
COc1ccc(OC)c(-c2cc(C(=O)Nc3cc(C)on3)no2)c1 | 0.2 | -73.3 | 9.6 | -64.1* | 16.4
C=CCNCCOCCOc1ccc(Cl)cc1C(C)(C)C | 0.3 | -9.1 | 15.7 | -3.9 | 99.5*
COc1ccc(NC(=O)C23CC4CC(C2)CC(n2cnc(Br)n2)(C4)C3)c(C)c1 | 0.0 | 40.7 | 0.4 | -6.6 | -4.0
Clc1ccc(N=c2ssnc2Cl)nc1 | -0.3 | 130.1* | 58.2* | 139.0 | -9.6
Cc1ccc(N/C=C2/Sc3ccccc3NC2=O)cc1 | -0.2 | 38.5 | 58.9* | 26.1 | 5.8
CC1(C)SC(=S)N(Cc2ccc3c(c2)OCO3)C1N(O)C(=O)NC1CCCCC1 (configuration not stated) | -0.1 | 4.9 | 15.2 | 3.8 | 81.5*
Cc1cccc(C)c1OCc1nnc(NC(=O)CSc2ccc(Cl)cc2)s1 | -0.2 | -8.8 | -0.2 | 4.2 | 58.9*
O=S(=O)(c1cnccc1N1CCN(/N=C/c2ccc(Cl)cc2)CC1)N1CCCCC1 | -0.1 | -15.1 | 41.8 | -4.7 | 79.1*
SMILES | Hsp70 act | HSF1 activator | T cruzi repl | HSF1 inhib | Lmaj promast
CCCN(CCC)c1nc(C#N)nc(N(CCC)CCC)n1 | -0.6 | -9.7 | -8.0 | -1.7 | 7.5
CN1CCN(S(=O)(=O)c2ccc(NC(=S)NC(=O)C3CCCC3)cc2)CC1 | -0.1 | 17.6 | 6.1 | -3.7 | 7.1
CCOC(=O)c1sc(N/N=C/c2ccccc2)nc1C | -0.2 | -6.1 | 13.2 | -2.3 | -0.1
Cn1c(CNc2nc3ccccc3n2CCN2CCCCC2)nc2ccccc21 | -0.2 | 5.9 | 18.8 | 3.2 | 99.4*
O=C(Nc1nc2ccccc2n1CCN1CCOCC1)c1ccc(Cn2cc([N+](=O)[O-])cn2)o1 | / | 4.8 | -10.7 | 2.3 | /
COc1ccc(C)cc1NC(=O)CCNS(=O)(=O)c1ccc2c(c1)CC(C)N2C(C)=O (configuration not stated) | / | -0.4 | -15.4 | 6.8 | /
CCOc1ccc(NC(=O)CN(C)C(=O)c2ccccc2OCc2c(C)noc2C)cc1OCC | / | -13.8 | 22.2 | -3.4 | /
COC(=O)c1ccc(NC(=O)CN2CCN(c3ccccc3)CC2)cc1 | 0.0 | -2.9 | -8.6 | 6.1 | 2.8
CN(C)CC(C)(C)NS(=O)(=O)c1ccc(Cl)cc1 | 0.1 | 6.8 | -6.5 | -6.7 | -5.1
CC1CC(C)CN(CC(C)(C)NS(=O)(=O)c2ccc(Cl)cc2)C1 (configuration not stated) | -0.5 | -1.8 | 8.7 | 0.8 | 95.2*
O=C(N/N=C1\C/C(=N\NC(=O)c2ccncc2)c2ccccc21)c1ccncc1 | -0.1 | 18.1 | 21.0 | 10.4 | 72.5*
CN1CCN(C2=Cc3ccc(Cl)cc3Sc3ccc(F)cc32)CC1 | -0.1 | 26.7 | 32.3 | 1.8 | 95.4*
O=C(Cn1nnc(-c2ccccc2)n1)N/N=C/c1cc([N+](=O)[O-])ccc1O | -0.5 | -31.4 | -18.3 | -27.5 | 7.8
C=C(C)CSc1cc(C)c(C#N)c2nc3ccccc3n12 | -0.4 | 17.3 | -5.4 | -0.2 | 7.3
CCC(=C(c1ccc(OC)cc1)c1ccc(OC)cc1)c1cn(CC(O)CN(CCO)CCO)c2ccccc12 (configuration not stated) | -0.2 | / | / | / | 68.7*
Cc1cccc(C)c1NC(=O)CN1C(=O)NC(C)(CCc2ccccc2)C1=O (configuration not stated) | -0.1 | -92.5 | -11.4 | -90.6* | -1.1
Cc1ccc2nc(N3C(=O)C(O)=C(C(=O)c4ccco4)C3c3cccs3)sc2c1 (configuration not stated) | 0.8 | 65.8* | -27.3 | 34.9 | 5.5
COc1ccc(C(=O)NC2CCCCCC2)cc1S(=O)(=O)N1CCCC1 | -0.2 | -3.4 | 9.5 | -0.7 | 3.6
COc1cccc(OCCCN2CCN(S(=O)(=O)c3ccc(NC(C)=O)cc3)CC2)c1 | -0.2 | 2.6 | -3.0 | 1.6 | 67.6*
COc1ccc(S(=O)(=O)n2[nH]c(=O)c(CCO)c2C)c([N+](=O)[O-])c1 | 0.0 | -8.0 | 40.3 | 0.5 | 5.9
O=c1oc2ccc3ccccc3c2cc1-c1nc2ccccc2o1 | 0.1 | 3.3 | -2.8 | 2.7 | 99.7*
CCC(C)NC(=O)COC(=O)c1ccc(Cl)cc1O (configuration not stated) | -0.1 | 21.9 | -12.3 | -5.3 | -1.6
C/C(N)=C(/C#N)C(=O)CSc1nn(-c2ccc(Cl)cc2)c(=S)s1 | 0.0 | 99.3* | 20.6 | 57.4 | 5.3
COC(=O)C(CC(C)C)Oc1ccc2c(C)cc(=O)oc2c1 (configuration not stated) | -0.3 | -17.5 | 4.8 | -4.4 | 85.5*
Cn1cc(CN2CCN(CCc3ccccc3)C(CCO)C2)cn1 (configuration not stated) | 0.0 | -10.4 | 7.3 | -2.7 | -2.2
O=C(/C=C/c1ccc(F)cc1)NC(=S)NNC(=O)c1cnccn1 | / | 11.8 | ? | 0.1 | /

High-throughput results: PubChem, several laboratories
